CaV13 FRET inh = Disruptors of the CACNA1D IQ motif to Ca2+-dependent inactivation inhibitor domain association, primary screening, Förster resonance energy transfer in intact living …. inhibition, % at 12.3 µM. 0.098% of 340,000 active. HEK cells, CFP/YFP FRET ICDI-IQ, plate reader, 10 min; percent FRET-ratio fall versus neutral wells;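 active = mean replicate inhibition of at least 30% and at least 1% of replicates passing that level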;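 note: 0% = median of the neutral control wells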
aDG glyco up = activators of alpha-DG glycosylation, primary screen, uHTS, Pro5-aDG cells, AlphaScreen; 0.22% of 360,000 active; alpha-DG glycosylation AlphaScreen (IIH6); 0% Pro5, 100% B10-LARGE cell signal; activation, % at 10 µM;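 active = activation of at least 8% versus controls, or a plate z-score of at least 8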;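 note: Pro5 are CHO cells carrying HIG-tagged alpha-DG that lacks glycosylation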
procasp7 counter = procaspase-7 activators, primary screen, counter-screen for procaspase-3 activator project, biochemical, absorbance, HTS, human; AID 463210, 2010; recombinant procaspase-7, Ac-DEVD-pNA absorbance 405 nm; D23A/D198A/D206A triple mutant, cannot self-cleave; scale: DMSO 0, 5 µM enzyme 100; 0.093% of 330,000 active; activation, % at 8.5 µM; Caspase-7 (Homo sapiens), P55210;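 active = percent activation above the screen-wide mean plus 3 SD, cut at about 25% in these data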
Target sequence (P55210 whole entry D23A/D198A/D206A): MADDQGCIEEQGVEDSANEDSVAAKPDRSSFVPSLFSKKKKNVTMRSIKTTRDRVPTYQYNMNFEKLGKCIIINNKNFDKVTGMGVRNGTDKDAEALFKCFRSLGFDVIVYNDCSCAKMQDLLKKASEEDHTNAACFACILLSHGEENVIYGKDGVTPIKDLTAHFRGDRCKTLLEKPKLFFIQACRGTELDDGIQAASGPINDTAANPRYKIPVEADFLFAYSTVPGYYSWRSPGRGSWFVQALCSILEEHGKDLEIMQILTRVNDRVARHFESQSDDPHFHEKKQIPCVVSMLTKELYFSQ
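Assay system: Uncleavable procaspase-7 mutant enzyme / Input: 2 µM procaspase-7 mutant as dispensed / Dosing: single nominal 8.5 µM compound dose, 0.8% DMSO final / Timing: 1 h enzyme–compound preincubation and 2 h substrate reaction, both 25 °C / Detection: p-Nitroaniline absorbance at 405 nm, read at 0 and 120 min / Replication: singlicate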
T cell modulator = modulators of CD8 T cell-vesicle binding, primary screen, mouse 2C CD8+ T cells, flow cytometry; 2C CD8+ T cell-vesicle binding; hits give low values; response (vesicle binding), % at 7 µM; 0.068% of 330,000 active; AID 2052, 2009;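 active = response, share of CD8 T cells binding vesicles, and their 90th percentile fluorescence all below set limits, cut at about 80% in these data, passing the limit was not always enough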;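 note: values below 100% mean blocked vesicle binding to the CD8+ T cells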
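Also added: QL9-peptide-loaded Drosophila micro-vesicles bearing Ld, ICAM-1 and B7-1; Test system: purified 2C TCR transgenic mouse naive CD8+ T cells; Measured by: cytometric PE anti-B7-1 and Alexa647 anti-CD8 signals after 1% paraformaldehyde fixation; Timing: binding step 1.5 h, 37 °C, antibody labelling 20 min, ice.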
proCasp3 act = activators of human procaspase-3 D3A mutant, primary screen, biochemical, absorbance, PC-3 D3A mutant, single concentration. 0.11% of 330,000 active. AID 463141, 2010. recombinant procaspase-3 D3A, Ac-DEVD-pNA absorbance 405 nm. activation, % at 8.5 µM;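 active = activation above the mean of all tested compounds plus 3 SD, cut at about 21% in these data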;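 note: 0% = DMSO alone and 100% = DMSO wells spiked with extra 5 µM PC-3 D3A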
Target sequence (P42574 whole entry D9A/D28A/D175A): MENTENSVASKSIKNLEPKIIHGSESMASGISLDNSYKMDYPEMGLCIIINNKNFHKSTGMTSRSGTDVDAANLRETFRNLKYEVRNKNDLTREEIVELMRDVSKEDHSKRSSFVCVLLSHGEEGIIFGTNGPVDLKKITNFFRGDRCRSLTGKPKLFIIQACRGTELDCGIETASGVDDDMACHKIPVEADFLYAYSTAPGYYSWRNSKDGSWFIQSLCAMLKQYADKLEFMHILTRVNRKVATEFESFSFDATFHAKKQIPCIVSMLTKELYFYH
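Assay system: Autoprocessing-dead procaspase-3 D3A mutant enzyme; also added: Ac-DEVD-pNA; doses: one concentration, 8.5 µM nominal, 0.8% DMSO; times: 1 h compound preincubation, 2 h substrate hydrolysis at 25 °C; technique: 405 nm absorbance of p-nitroaniline, reads at 0 and 120 min; measure: % activation between DMSO and enzyme-spiked controls; repeats: single replicate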
GRK2 inh = compounds blocking aptamer binding on GRK2 – biochemical, human GRK2, bead flow cytometry, HTS, primary screen. 0.59% of 330,000 active. Beta-adrenergic receptor kinase 1 (Homo sapiens), P25098. inhibition of aptamer binding, % at 10 µM. FAM-aptamer displacement from GRK2. AID 488847, 2010;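 active = inhibition of aptamer binding above 40%, roughly 3 SD of noise, on plates passing a quality check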;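 note: median bead fluorescence of bound FAM aptamer so fluorescent compounds give negative values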
GRK2 CP1 = GRK2 aptamer-displacing inhibitors, retest, confirmation, biochemical, cherry pick 1, bead flow cytometry | bead-bound GRK2, FAM-aptamer displacement | shares compounds with GRK2 inh | aptamer displacement, % at 10 µM | 4% of 2,000 active;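 active = aptamer displacement above 40%, near three times the noise of non-fluorescent compounds, on plates passing quality checks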;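 note: negative values mostly reflect intrinsic compound fluorescence rather than true enhancement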
FAM quench CP1 = quenches fluorescent RNA aptamer, GRK2 hit artifact. Carboxyfluorescein RNA aptamer on beads, flow cytometry quenching; hits give low values. fluorescence response (% of DMSO), % at 10 µM. shares compounds with GRK2 inh. 2,000 tested, under 10 active;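 active = compounds that quench the bead-bound fluorescent RNA probe, cutting fluorescence to under half of the solvent control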;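 note: counterscreen run without GRK2 so only probe quenching by compound is measured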
Active calls of the source: *; i = inactive; / = no result shown. Sampled rows, rich in hits. Any-hit rate of the full collection: about 1.1%.

SMILES | CaV13 FRET inh | aDG glyco up | procasp7 counter | T cell modulator | proCasp3 act | GRK2 inh | GRK2 CP1 | FAM quench CP1
CCOc1ccc(NC(=O)C2CC(=O)OC2c2ccccc2)cc1 (stereo not drawn) | -4 | 0 | 2 | 287 | 5 | 82* | -4 | 86
O=C(/C=C/c1ccccc1)c1ccccc1 | -6 | 0 | -10 | 557 | 7 | 3 | / | /
CN(C)Cc1c(C(C)(C)O)[nH]c2cc(F)ccc12 | -5 | / | / | / | / | / | / | /
Cc1ccccc1CN1[C@@H](C)[C@H](c2ccccc2)Oc2cccc(NCC(C)C)c2S1(=O)=O | -5 | / | / | / | / | / | / | /
COc1ccc(CNC(=O)[C@@H](Cc2ccccc2)NC(=O)[C@H]2O[C@@H](n3cnc4c(=O)[nH]c(N)nc43)[C@H](O)[C@@H]2O)cc1 | -5 | / | / | / | / | / | / | /
CCOc1cc(N2CCOCC2)c(OCC)cc1NC(=O)c1cc(S(=O)(=O)N2CCOCC2)ccc1C | -5 | 0 | 7 | 700 | -1 | 8 | 0 | 97
COc1cc(SC)ccc1C(=O)NCCCn1ccnc1 | -20 | 0 | 9 | 338 | 3 | 0 | / | /
CC(=O)COc1coc(CN2CCN(c3ccc(F)cc3)CC2)cc1=O | -2 | 0 | 4 | 548 | -3 | 99* | 19 | 96
CCC(=O)N=c1sc2cc([N+](=O)[O-])ccc2n1CCOC | -5 | 0 | -6 | 324 | 2 | 2 | / | /
CC(C)Sc1nc2c([nH]1)c(=N)ncn2Cc1ccccc1 | -5 | 0 | 7 | i | -5 | 81* | 0 | 97
Clc1nc(Cl)nc(NCCC2=CCCCC2)n1 | 1 | 0 | 13 | 135 | 4 | 1 | / | /
O=C(NNC(=O)c1ccc(NC(=O)c2ccccc2)cc1)c1ccc(F)cc1 | / | 0 | 12 | 251 | -3 | 0 | / | /
O=C(Nc1ccc(Cl)cn1)C1CCN(c2ncnc3c2nc2n3CCCCC2)CC1 | -6 | 0 | 15 | 143 | 7 | 55* | -4 | 107
O=C1NC(=S)S/C1=C\c1ccc(SCc2ccccc2)o1 | -4 | 0 | -36 | 528 | -29 | 46* | 21 | 97
C/C=C(\C)C(=O)OC1c2c(ccc3ccc(=O)oc23)OC(C)(C)C1OC(C)=O (stereo not drawn) | -6 | 1 | 6 | 652 | 0 | 0 | / | /
CCCCc1c(-c2ccccc2OC)ncn1C(C)c1ccccc1 (stereo not drawn) | -7 | / | / | / | / | / | / | /
COc1cc2c3c(c1OC)C1(C=CC(=O)C=C1)CC3N(C(=O)c1ccccc1)CC2 (stereo not drawn) | -5 | 0 | 3 | 436 | 7 | 70* | 3 | 98
Cc1nc(C)c(C(=O)N2CCCC(C(=O)c3ccc4ccccc4c3)C2)s1 (stereo not drawn) | -5 | 0 | 8 | 320 | 6 | 13 | / | /
O=C1CN(C(=S)NC(=O)c2ccccc2[N+](=O)[O-])CCN1 | -11 | 0 | 0 | 364 | -7 | 2 | / | /
COc1ccc(NC(=O)c2cc(S(=O)(=O)N3CCc4ccccc43)cn2C)c(OC)c1 | / | 0 | 13 | 517 | -3 | 2 | / | /
COC(=O)[C@]12C[C@H](CC(=O)NCc3ccc(C)o3)C(=O)N(Cc3ccccc3)C1=C[C@H](C1CCCC1)O[C@@H]2C | -11 | / | / | / | / | / | / | /
CCc1ccc2[nH]c(C(=O)Nc3ccc(C)c(F)c3)cc2c1 | -5 | 0 | / | 167 | / | 0 | / | /
O=C(NCc1ccccc1)c1cccc(NC(=O)c2ccccc2)c1 | -5 | 0 | / | / | / | / | 2 | 103
CN(CC(=O)Nc1ccc(N2CCOCC2)cc1)C(=O)CCNC(=O)c1ccccc1Cl | -3 | 0 | -4 | 300 | 4 | 1 | / | /
COc1ccc2c(Cl)c(-c3nnc(SCC(N)=O)n3C)sc2c1 | -3 | 1 | 6 | 506 | -6 | 1 | / | /
SMILES | CaV13 FRET inh | aDG glyco up | procasp7 counter | T cell modulator | proCasp3 act | GRK2 inh | GRK2 CP1 | FAM quench CP1
CC(C)C[C@H]1CNC(=O)C(=O)N1C[C@@H]1CCCN1C[C@H](Cc1ccccc1)N1C[C@H](CC(C)C)N(CC2CCCCC2)C(=O)C1=O | -12 | / | / | / | / | / | / | /
COc1cc(-c2ccc3c(=O)c4ccccc4n(C)c3c2)cc(OC)c1OC | -6 | 0 | 1 | 104 | 3 | 2 | / | /
CCCn1cc(SCC(=O)NCC2CCCO2)c2ccccc21 (stereo not drawn) | -5 | 0 | 0 | 572 | 3 | 3 | / | /
Fc1ccccc1N1CCN(C(c2ccncc2)c2nnnn2C2CCCC2)CC1 (stereo not drawn) | -8 | 0 | 1 | 420 | 1 | 53* | -2 | 104
CCc1ccc2c(CN3CCN(S(=O)(=O)c4ccc5c(c4)OCCO5)CC3)cc(=O)oc2c1 | -4 | 0 | 10 | 352 | 2 | 0 | / | /
CCC(C)NC(=O)CNC(=O)c1nn(-c2ccc(OC)cc2)c(=O)c2ccccc12 (stereo not drawn) | -4 | 0 | 4 | i | 2 | 44* | -2 | 93
Cc1oc(-c2ccccc2)cc1C(=O)Nc1ccc2ccccc2c1 | / | 0 | 5 | 310 | 4 | 98* | -3 | 95
Cc1cccc(C)c1NC(=O)CN1C(=O)CCSc2ccc(S(=O)(=O)N3CCCC3)cc21 | -7 | 0 | 2 | 416 | 5 | 42* | -3 | 99
Cn1cc(S(=O)(=O)N2CCOCC2)cc1C(=O)NCc1ccccc1Cl | -4 | 0 | -2 | 515 | 2 | 0 | 2 | 99
Cc1ccc(NC(=O)CN(C)c2ccc(S(=O)(=O)N3CCCC3)cn2)cc1 | -7 | -1 | 4 | 177 | 7 | 67* | -2 | 99
COc1cccc(NC(=O)CCCCCN2C(=O)[C@@H]3Cc4ccccc4CN3C2=O)c1 | -7 | 0 | 6 | 412 | 11 | 0 | 1 | 94
CC(C)C[C@@H](CN1CCC[C@@H]1CN1C(=O)C(=O)NC[C@@H]1Cc1ccccc1)N1C[C@H](Cc2ccccc2)N(CC2CCCCC2)C(=O)C1=O | -7 | 0 | / | / | / | / | / | /

Source: PubChem BioAssay (several laboratories)
